Laboratory results as given in ChEMBL document CHEMBL3112507 (Bioorg Med Chem, 2014).
Active and inactive are the calls of the source. The calls are words filed in the database; no cut-off is given here.

How the values were obtained:
[1] = target: T1, Polyunsaturated fatty acid 5-lipoxygenase (Homo sapiens) (UniProt P09917); assay: Inhibition of 5-LOX (unknown origin) using arachidonic acid as substrate at 1 uM after 5 mins by EIA
T1 sequence (whole entry): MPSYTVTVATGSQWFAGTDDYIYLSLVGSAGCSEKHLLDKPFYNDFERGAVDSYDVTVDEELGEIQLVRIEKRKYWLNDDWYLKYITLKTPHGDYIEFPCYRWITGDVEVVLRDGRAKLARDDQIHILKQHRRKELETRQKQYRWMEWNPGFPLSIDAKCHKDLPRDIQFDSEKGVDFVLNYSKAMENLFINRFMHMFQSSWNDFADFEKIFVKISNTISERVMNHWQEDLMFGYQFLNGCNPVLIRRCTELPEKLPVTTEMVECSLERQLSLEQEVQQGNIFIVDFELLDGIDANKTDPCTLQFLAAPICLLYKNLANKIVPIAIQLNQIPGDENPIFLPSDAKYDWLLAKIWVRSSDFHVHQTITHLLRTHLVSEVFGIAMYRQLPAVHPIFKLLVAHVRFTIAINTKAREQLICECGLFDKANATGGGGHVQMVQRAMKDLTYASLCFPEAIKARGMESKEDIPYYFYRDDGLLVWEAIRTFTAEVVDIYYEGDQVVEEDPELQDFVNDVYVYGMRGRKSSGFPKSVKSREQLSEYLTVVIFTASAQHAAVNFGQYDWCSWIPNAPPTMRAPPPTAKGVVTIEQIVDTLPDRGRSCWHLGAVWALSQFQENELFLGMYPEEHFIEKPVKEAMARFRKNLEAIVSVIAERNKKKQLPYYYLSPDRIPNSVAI
Summary of the method: (§1)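 Test compounds dissolved in DMSO at 0.01, 0.1, 1, 10 and 100 µM. Each was added to 5-LOX enzyme in assay buffer, and the reaction was started with arachidonic acid substrate. Plates were shaken 5 min, chromogen was added, shaken 5 min more, then read at 490 nm. Blanks were buffer plus AA; positive controls were enzyme plus AA. Run in duplicate, means with deviation <5% used. Percent inhibition was calculated from lipoxygenase activity; IC50 derived from the concentration series.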

[2] = target: T1, Polyunsaturated fatty acid 5-lipoxygenase (Homo sapiens); assay: Inhibition of 5-LOX (unknown origin) using arachidonic acid as substrate at 100 uM after 5 mins by EIA; summary of the method: as §1
[3] = target: Prostaglandin G/H synthase 1 (Homo sapiens) (UniProt P23219); assay: Inhibition of COX1 (unknown origin) by EIA
[4] = target: T1, Polyunsaturated fatty acid 5-lipoxygenase (Homo sapiens); assay: Inhibition of 5-LOX (unknown origin) using arachidonic acid as substrate at 0.1 uM after 5 mins by EIA; summary of the method: as §1
[5] = target: T2, Prostaglandin G/H synthase 2 (Homo sapiens) (UniProt P35354); assay: Inhibition of COX2 (unknown origin) by EIA
T2 sequence (whole entry): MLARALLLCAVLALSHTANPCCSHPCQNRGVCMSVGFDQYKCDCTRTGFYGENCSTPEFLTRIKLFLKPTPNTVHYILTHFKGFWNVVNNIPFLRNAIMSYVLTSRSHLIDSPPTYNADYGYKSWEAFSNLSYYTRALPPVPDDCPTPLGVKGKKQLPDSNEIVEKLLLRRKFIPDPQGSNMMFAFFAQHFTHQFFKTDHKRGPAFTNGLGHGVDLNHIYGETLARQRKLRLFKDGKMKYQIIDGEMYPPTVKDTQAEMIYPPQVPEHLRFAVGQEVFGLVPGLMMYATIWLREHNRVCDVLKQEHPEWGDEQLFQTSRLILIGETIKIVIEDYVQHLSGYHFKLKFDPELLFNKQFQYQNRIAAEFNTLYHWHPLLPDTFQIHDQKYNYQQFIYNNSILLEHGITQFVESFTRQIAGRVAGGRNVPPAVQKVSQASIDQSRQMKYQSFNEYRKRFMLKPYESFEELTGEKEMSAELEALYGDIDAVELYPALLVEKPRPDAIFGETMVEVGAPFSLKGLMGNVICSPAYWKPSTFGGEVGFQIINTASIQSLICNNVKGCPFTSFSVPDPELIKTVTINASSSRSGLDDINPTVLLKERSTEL

[6] = target: T1, Polyunsaturated fatty acid 5-lipoxygenase (Homo sapiens); assay: Inhibition of 5-LOX (unknown origin) using arachidonic acid as substrate at 0.01 uM after 5 mins by EIA; summary of the method: as §1
[7] = target: Phospholipase A2 (Homo sapiens) (UniProt P04054); assay: Inhibition of PLA2 (unknown origin) by Ellman's method
[8] = target: T1, Polyunsaturated fatty acid 5-lipoxygenase (Homo sapiens); assay: Inhibition of 5-LOX (unknown origin) using arachidonic acid as substrate at 10 uM after 5 mins by EIA; summary of the method: as §1
HeLa = assay: Cytotoxicity against human HeLa cells assessed as cell viability at […] after 15 to 45 hrs by MTT assay; assay type: cell-based
[9] = target: T3, Polyunsaturated fatty acid 5-lipoxygenase (Homo sapiens, UniProt P09917); assay: (§2) Inhibition of 5-LOX (unknown origin) by UV-Vis spectrophotometry
T3 sequence (P09917 whole entry): T1 sequence (whole entry)
Summary of the method: (§3)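 UV–visible spectral titration of the compounds with 5-LOX. Association constant Ka was obtained from 1/(Af−Aobs) = 1/(Af−Afc) + 1/(Ka[Af−Afc][L]). Ki was calculated as IC50/(1+[L]/Kd) using IC50 values from the enzyme immunoassay.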

[10] = target: T1, Polyunsaturated fatty acid 5-lipoxygenase (Homo sapiens); assay: as §2; summary of the method: as §3
[11] = target: T3, Polyunsaturated fatty acid 5-lipoxygenase; assay: Inhibition of 5-LOX (unknown origin) using arachidonic acid as substrate after 5 mins by EIA; summary of the method: as §1
[12] = target: T3, Polyunsaturated fatty acid 5-lipoxygenase; assay: Inhibition of 5-LOX (unknown origin) using arachidonic acid as substrate after 5 mins by EIA in presence of pig liver esterase
Summary of the method: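 Same 5-LOX colorimetric immunoassay kit procedure (compounds at 0.01–100 µM in DMSO, AA substrate, chromogen, 490 nm, duplicates). Ester compounds were first treated with pig liver esterase, extracted per a reported procedure, before addition to the 5-LOX enzyme.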

[13] = Octanol-water partition coefficient, log P of the compound; assay type: physicochemical

Sequence of Prostaglandin G/H synthase 1 (Homo sapiens) (P23219 whole entry): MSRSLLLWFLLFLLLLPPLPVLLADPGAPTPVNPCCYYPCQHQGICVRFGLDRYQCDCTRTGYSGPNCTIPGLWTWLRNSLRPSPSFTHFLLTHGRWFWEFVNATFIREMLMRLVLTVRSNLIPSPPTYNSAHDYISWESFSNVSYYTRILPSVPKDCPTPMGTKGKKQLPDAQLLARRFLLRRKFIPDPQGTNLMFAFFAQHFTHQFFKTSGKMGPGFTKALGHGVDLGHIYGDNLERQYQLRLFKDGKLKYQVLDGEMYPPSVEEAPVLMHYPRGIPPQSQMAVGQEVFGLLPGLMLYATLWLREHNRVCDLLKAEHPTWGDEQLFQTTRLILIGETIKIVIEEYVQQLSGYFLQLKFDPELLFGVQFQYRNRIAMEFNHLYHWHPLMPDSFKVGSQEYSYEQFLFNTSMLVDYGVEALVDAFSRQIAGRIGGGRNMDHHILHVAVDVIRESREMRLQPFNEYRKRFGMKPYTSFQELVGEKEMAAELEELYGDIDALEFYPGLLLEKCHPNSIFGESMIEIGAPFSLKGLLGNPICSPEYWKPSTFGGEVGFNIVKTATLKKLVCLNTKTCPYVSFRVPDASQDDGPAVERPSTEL
Sequence of Phospholipase A2 (Homo sapiens) (P04054 23-148 limits assumed): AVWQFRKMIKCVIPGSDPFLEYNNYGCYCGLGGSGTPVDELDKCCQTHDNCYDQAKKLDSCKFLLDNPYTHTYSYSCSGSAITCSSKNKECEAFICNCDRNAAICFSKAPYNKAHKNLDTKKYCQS

SMILES | inhibition [1] [%] | inhibition [2] [%] | inhibition [3] | inhibition [4] [%] | inhibition [5] | inhibition [6] [%] | inhibition [7] | inhibition [8] [%] | Ki [9] [nM] | Ka [10] | IC50 [11] [nM] | IC50 [12] [nM] | logP [13] | Activity (HeLa)
Cc1ccc(S(=O)(=O)n2cc(C(=O)C(=O)NCC(=O)O)c3ccccc32)cc1 | 78.4 | 97.5 | inactive | 63.5 | inactive | 57.4 | inactive | 91.2 | 8.4 | 2.07 ×10⁶ /M | 8.6 |  |  | Non-toxic
Cc1ccc(S(=O)(=O)n2cc(C(=O)C(=O)N3CCC[C@@H]3C(=O)O)c3ccccc32)cc1 | 53.5 | 74.3 | inactive | 45 | inactive | 27.3 | inactive | 68.8 | 510 | 2.6 ×10⁵ /M | 600 |  |  | 
COC(=O)[C@@H](Cc1cnc[nH]1)NC(=O)C(=O)c1cn(S(=O)(=O)c2ccc(C)cc2)c2ccccc12 | 45.3 | 63.8 | inactive | 40.5 | inactive | 30 | inactive | 58.2 | 4160 | 1.01 ×10⁴ /M | 4330 | 2980 | 1.98 | 
COC(=O)CC[C@@H](NC(=O)C(=O)c1cn(S(=O)(=O)c2ccc(C)cc2)c2ccccc12)C(=O)OC | 51.8 | 65 | inactive | 35.2 | inactive | 18.5 | inactive | 60.3 | 820 | 1.06 ×10⁵ /M | 900 | 130 | 2.12 | 
CC(C)(C)Sc1c(CC(C)(C)C(=O)O)n(Cc2ccc(Cl)cc2)c2ccc(OCc3ccc4ccccc4n3)cc12 [QUIFLAPON] |  |  |  |  |  |  |  |  |  |  | 1.6 |  |  | 
Cc1ccc(S(=O)(=O)n2cc(C(=O)C(=O)N[C@H](Cc3c[nH]c4ccccc34)C(=O)O)c3ccccc32)cc1 | 67.3 | 85 | inactive | 56.5 | inactive | 51 | inactive | 81.5 | 9.9 | 3.6 ×10⁵ /M | 10 |  |  | 
Cc1ccc(S(=O)(=O)n2cc(C(=O)C(=O)N[C@H](CCC(=O)O)C(=O)O)c3ccccc32)cc1 | 59.5 | 90.6 | inactive | 50.5 | inactive | 42 | inactive | 87.6 | 95 | 1.1 ×10⁵ /M | 97 |  |  | 
COC(=O)[C@H]1CCCN1C(=O)C(=O)c1cn(S(=O)(=O)c2ccc(C)cc2)c2ccccc12 | 54.5 | 72 | inactive | 48.7 | inactive | 38.5 | inactive | 69.3 | 320 | 1.2 ×10⁵ /M | 330 | 750 | 2.19 | 
COC(=O)[C@@H](Cc1c[nH]c2ccccc12)NC(=O)C(=O)c1cn(S(=O)(=O)c2ccc(C)cc2)c2ccccc12 | 62.7 | 80.4 | inactive | 55.3 | inactive | 45.5 | inactive | 75.5 | 37 | 6.67 ×10⁵ /M | 52 | 14 | 2.34 | 
Cc1ccc(S(=O)(=O)n2cc(C(=O)C(=O)N[C@H](Cc3cnc[nH]3)C(=O)O)c3ccccc32)cc1 | 48.7 | 64.7 | inactive | 28.5 | inactive | 20 | inactive | 55.5 | 2530 | 3.7 ×10⁴ /M | 2800 |  |  | 

Continued, in another order:

inhibition [1] [%] | inhibition [2] [%] | inhibition [3] | inhibition [4] [%] | inhibition [5] | inhibition [6] [%] | inhibition [7] | inhibition [8] [%] | Ki [9] [nM] | Ka [10] | IC50 [11] [nM] | IC50 [12] [nM] | logP [13] | SMILES | Activity (HeLa)
40.2 | 60.6 | inactive | 25.5 | inactive | 22.5 | inactive | 59.8 |  |  | 5460 |  |  | COC(=O)[C@H]1CCCN1C(=O)C(=O)c1c[nH]c2ccccc12 | 
43.4 | 65 | inactive | 41.1 | inactive | 35 | inactive | 49.8 |  |  |  |  |  | COC(=O)[C@@H](Cc1c[nH]c2ccccc12)NC(=O)C(=O)c1c[nH]c2ccccc12 | 
47.8 | 70 | inactive | 46.2 | inactive | 40 | inactive | 55.5 |  |  | 3500 |  |  | COC(=O)CNC(=O)C(=O)c1c[nH]c2ccccc12 | 
67.7 | 98 | inactive | 51.5 | inactive | 50 | inactive | 85 | 9.5 | 2.32 ×10⁶ /M | 9.7 | 8 | 2.21 | COC(=O)CNC(=O)C(=O)c1cn(S(=O)(=O)c2ccc(C)cc2)c2ccccc12 | Non-toxic
44.8 | 55 | inactive | 40 | inactive | 36 | inactive | 51.2 |  |  | 8330 |  |  | COC(=O)CC[C@@H](NC(=O)C(=O)c1c[nH]c2ccccc12)C(=O)OC | 
40.8 | 65 | inactive | 37.7 | inactive | 30 | inactive | 45.5 |  |  |  |  |  | COC(=O)[C@@H](Cc1cnc[nH]1)NC(=O)C(=O)c1c[nH]c2ccccc12 | 
